The source made the active and inactive calls. No cut-off for these calls is given here.
Experiments:
RAW264.7 [1] = assay: Antiinflammatory activity in mouse RAW264.7 cells assessed as inhibition of LPS-induced nitric oxide production incubated for 2 hrs prior to LPS challenge measured after 22 hrs relative to vehicle-treated control; type: functional, cell-based
Method in brief: (§1)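 Cells treated 2 h with compound (0–20 µM) or 10 µM hydrocortisone, followed by LPS for a further 22 h. NO production estimated as nitrite in culture medium by Griess reaction. Inhibition expressed as blocked ratio. Means ± SEM, four independent experiments.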

RAW264.7 [2] = assay: Antiinflammatory activity in mouse RAW264.7 cells assessed as inhibition of LPS-induced increase in TNF-alpha level incubated for 2 hrs prior to LPS challenge measured after 22 hrs by ELISA; type: functional, cell-based
Method in brief: (§2)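 RAW 264.7 macrophages pretreated 2 h with compound (0–20 µM) or 10 µM hydrocortisone as positive control, then exposed to LPS for a further 22 h. TNF-α, IL-1β and IL-6 in culture medium determined by ELISA. Means ± SEM from four independent experiments.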

RAW264.7 [3] = assay: Antiinflammatory activity in mouse RAW264.7 cells assessed as inhibition of LPS-induced increase in IL-1beta level at 10 uM incubated for 2 hrs prior to LPS challenge measured after 22 hrs by ELISA relative to control; type: functional; method in brief: as §2
RAW264.7 [4] = assay: Antiinflammatory activity in mouse RAW264.7 cells assessed as inhibition of LPS-induced ROS generation incubated for 2 hrs prior to LPS challenge measured after 22 hrs by spectrophotometry relative to vehicle-treated control; type: functional, cell-based
Method in brief: (§3)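 Compound (0–20 µM) applied to RAW 264.7 cells for 2 h, then LPS added for a further 22 h. Cells harvested, loaded with 10 µM DCFH-DA for 20 min, washed twice with cold PBS. Intracellular ROS read as arbitrary fluorescence units. Means ± SEM, four independent experiments.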

[5] = biological target: Transcription factor p65 (Mus musculus) (UniProt Q04207); assay: Antiinflammatory activity in mouse RAW264.7 cells assessed as inhibition of LPS-induced DNA binding activity of NF-kappaB p65 at 10 uM incubated for 1 hr prior to LPS challenge measured after 30 mins by ELISA relative to vehicle-treated control; type: cell-based
Transcription factor p65 (Mus musculus), sequence (Q04207 whole entry): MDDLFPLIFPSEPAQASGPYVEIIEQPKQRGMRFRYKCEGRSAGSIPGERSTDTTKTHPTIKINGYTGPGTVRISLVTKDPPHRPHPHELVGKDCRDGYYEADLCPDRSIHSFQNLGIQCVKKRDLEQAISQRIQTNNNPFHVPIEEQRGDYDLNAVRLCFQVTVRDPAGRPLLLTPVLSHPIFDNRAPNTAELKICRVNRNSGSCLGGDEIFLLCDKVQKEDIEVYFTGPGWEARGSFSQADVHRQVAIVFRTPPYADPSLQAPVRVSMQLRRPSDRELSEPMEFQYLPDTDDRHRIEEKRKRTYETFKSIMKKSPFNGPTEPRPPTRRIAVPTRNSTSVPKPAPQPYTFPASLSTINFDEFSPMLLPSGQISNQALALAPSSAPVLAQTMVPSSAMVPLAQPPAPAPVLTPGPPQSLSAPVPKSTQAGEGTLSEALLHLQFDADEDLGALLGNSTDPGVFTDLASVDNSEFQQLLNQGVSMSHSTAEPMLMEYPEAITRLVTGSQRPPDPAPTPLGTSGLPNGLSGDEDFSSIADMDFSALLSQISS
Method in brief: (§4)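 RAW264.7 cells preincubated with compound (0–20 µM) for 1 h, then stimulated with LPS for 30 min. NF-κB p65 DNA-binding activity quantified by ELISA-based TransAM p65 transcription factor kit. Means ± SEM of three independent experiments. LPS given at 0.5 µg/mL.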

RAW264.7 [6] = assay: Antiinflammatory activity in mouse RAW264.7 cells assessed as inhibition of LPS-induced ROS generation at 20 uM incubated for 2 hrs prior to LPS challenge measured after 22 hrs by spectrophotometry relative to vehicle-treated control; type: functional; method in brief: as §3
RAW264.7 [7] = assay: Antiinflammatory activity in mouse RAW264.7 cells assessed as inhibition of LPS-induced increase in IL-1beta level incubated for 2 hrs prior to LPS challenge measured after 22 hrs by ELISA; type: functional, cell-based; method in brief: as §2
RAW264.7 [8] = assay: Antiinflammatory activity in mouse RAW264.7 cells assessed as inhibition of LPS-induced increase in IL-6 level at 20 uM incubated for 2 hrs prior to LPS challenge measured after 22 hrs by ELISA relative to control; type: functional; method in brief: as §2
RAW264.7 [9] = assay: Antiinflammatory activity in mouse RAW264.7 cells assessed as inhibition of LPS-induced increase in IL-1beta level at 20 uM incubated for 2 hrs prior to LPS challenge measured after 22 hrs by ELISA relative to control; type: functional; method in brief: as §2
RAW264.7 [10] = assay: Antiinflammatory activity in mouse RAW264.7 cells assessed as inhibition of LPS-induced nitric oxide production at 20 uM incubated for 2 hrs prior to LPS challenge measured after 22 hrs relative to vehicle-treated control; type: functional; method in brief: as §1
RAW264.7 [11] = assay: Antiinflammatory activity in mouse RAW264.7 cells assessed as inhibition of LPS-induced increase in TNF-alpha level at 20 uM incubated for 2 hrs prior to LPS challenge measured after 22 hrs by ELISA relative to control; type: functional; method in brief: as §2
RAW264.7 [12] = assay: Antiinflammatory activity in mouse RAW264.7 cells assessed as inhibition of LPS-induced ROS generation at 10 uM incubated for 2 hrs prior to LPS challenge measured after 22 hrs by spectrophotometry relative to vehicle-treated control; type: functional; method in brief: as §3
RAW264.7 [13] = assay: Antiinflammatory activity in mouse RAW264.7 cells assessed as inhibition of LPS-induced nitric oxide production at 10 uM incubated for 2 hrs prior to LPS challenge measured after 22 hrs relative to vehicle-treated control; type: functional; method in brief: as §1
RAW264.7 [14] = assay: Antiinflammatory activity in mouse RAW264.7 cells assessed as inhibition of LPS-induced nitric oxide production at 2 uM incubated for 2 hrs prior to LPS challenge measured after 22 hrs relative to vehicle-treated control; type: functional; method in brief: as §1
RAW264.7 [15] = assay: Antiinflammatory activity in mouse RAW264.7 cells assessed as inhibition of LPS-induced increase in IL-6 level at 10 uM incubated for 2 hrs prior to LPS challenge measured after 22 hrs by ELISA relative to control; type: functional; method in brief: as §2
[16] = biological target: Transcription factor p65 (Mus musculus) (UniProt Q04207); assay: Antiinflammatory activity in mouse RAW264.7 cells assessed as inhibition of LPS-induced NF-kappaB p65 subunit nuclear translocation at 20 uM incubated for 1 hr prior to LPS challenge measured after 30 mins by immunofluorescence assay relative to vehicle-treated control; type: cell-based
Method in brief: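 Immunofluorescence: RAW 264.7 cells pretreated with 20 µM compound for 1 h, then LPS for 30 min. p65 subunit localization (cytoplasm vs nucleus) imaged by fluorescence microscopy.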

[17] = biological target: Transcription factor p65 (Mus musculus) (UniProt Q04207); assay: Antiinflammatory activity in mouse RAW264.7 cells assessed as inhibition of LPS-induced DNA binding activity of NF-kappaB p65 incubated for 1 hr prior to LPS challenge measured after 30 mins by ELISA relative to vehicle-treated control; type: cell-based; method in brief: as §4
RAW264.7 [18] = assay: Antiinflammatory activity in mouse RAW264.7 cells assessed as inhibition of LPS-induced increase in TNF-alpha level at 10 uM incubated for 2 hrs prior to LPS challenge measured after 22 hrs by ELISA relative to control; type: functional; method in brief: as §2
RAW264.7 [19] = assay: Cytotoxicity against mouse RAW264.7 cells assessed as cell viability at 0.01 to 100 uM after 24 hrs by MTT assay; type: cell-based; conditions: raw264.7, 24 h
Method in brief: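 Viability of RAW 264.7 cells measured by MTT after 24 h exposure to compound at 0.01–100 µM.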

[20] = biological target: Transcription factor p65 (Mus musculus) (UniProt Q04207); assay: Antiinflammatory activity in mouse RAW264.7 cells assessed as inhibition of LPS-induced DNA binding activity of NF-kappaB p65 at 20 uM incubated for 1 hr prior to LPS challenge measured after 30 mins by ELISA relative to vehicle-treated control; type: cell-based; method in brief: as §4
[21] = biological target: Transcription factor p65 (Mus musculus) (UniProt Q04207); assay: Antiinflammatory activity in mouse RAW264.7 cells assessed as inhibition of LPS-induced DNA binding activity of NF-kappaB p65 at 2 uM incubated for 1 hr prior to LPS challenge measured after 30 mins by ELISA relative to vehicle-treated control; type: cell-based; method in brief: as §4
RAW264.7 [22] = assay: Antiinflammatory activity in mouse RAW264.7 cells assessed as inhibition of LPS-induced increase in IL-6 level incubated for 2 hrs prior to LPS challenge measured after 22 hrs by ELISA; type: functional, cell-based; method in brief: as §2

Q: `CC1=C[C@]2(C(C)(C)O)C[C@]3(OC2=O)[C@@H](C)CC[C@@H]13` was tested. Which inhibition (RAW264.7 [1]) did it give?
A: Dose-dependent effect

Q: What about the inhibition (RAW264.7 [2]) of the same molecule?
A: Dose-dependent effect

Q: And the inhibition at 10 µM (RAW264.7 [3])?
A: 27.9%

Q: And the inhibition (RAW264.7 [4])?
A: Dose-dependent effect

Q: What about the inhibition [5] of the same molecule?
A: 51.3%

Q: And the inhibition at 20 µM (RAW264.7 [6])?
A: 82.3%

Q: And the inhibition (RAW264.7 [7])?
A: Dose-dependent effect

Q: What about the inhibition at 20 µM (RAW264.7 [8]) of the same molecule?
A: 78.3%

Q: What about the inhibition at 20 µM (RAW264.7 [9]) of the same molecule?
A: 68%

Q: What about the inhibition at 20 µM (RAW264.7 [10]) of the same molecule?
A: 71%

Q: What about the inhibition at 20 µM (RAW264.7 [11]) of the same molecule?
A: 55.4%

Q: And the inhibition at 10 µM (RAW264.7 [12])?
A: 57.9%

Q: What about the inhibition at 10 µM (RAW264.7 [13]) of the same molecule?
A: 53.9%

Q: What about the inhibition at 2 µM (RAW264.7 [14]) of the same molecule?
A: 25.1%

Q: What about the inhibition at 10 µM (RAW264.7 [15]) of the same molecule?
A: 37.3%

Q: What about the inhibition [16] of the same molecule?
A: Active

Q: What about the inhibition [17] of the same molecule?
A: Dose-dependent effect

Q: And the inhibition at 10 µM (RAW264.7 [18])?
A: 37.6%

Q: What about the Activity (RAW264.7 [19]) of the same molecule?
A: Non-toxic

Q: And the inhibition [20]?
A: 68%

Q: What about the inhibition [21] of the same molecule?
A: 36.5%

Q: What about the inhibition (RAW264.7 [22]) of the same molecule?
A: Dose-dependent effect

Q: Which results are given for `C[C@]12CCC(=O)C=C1CC[C@@H]1[C@@H]2[C@@H](O)C[C@@]2(C)[C@H]1CC[C@]2(O)C(=O)CO`?
A: inhibition (RAW264.7 [3]): Active; inhibition (RAW264.7 [13]): Active; inhibition (RAW264.7 [15]): Active; inhibition (RAW264.7 [18]): Active
